Data taken from article PMC6763203 (Molecular pharmaceutics, 2019).

Legend:
[1] = Hepatic microsome stability assay; type: in vitro ADME, human
[2] = Hepatic microsome stability assay; type: in vitro ADME, mouse
MRSA [3] = experiment: MRSA mouse peritonitis model; type: in vivo; settings: for MRSA in blood or kidney of the survived mice: 14 days after administration
S. aureus ATCC 29213 = experiment: Prevention of biofilm formation, microtiter dish assay; type: cell-based, Staphylococcus aureus; settings: 2 μg/mL, 24 h
In short: (§1)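 Static biofilm prevention assay with S. aureus ATCC 29213 or MRSA clinical isolates from local hospitals in central China. Strains were grown in TSB plus 1% glucose in 96-well tissue-culture plates with test compound (0.0125–8 μg/mL) for 24 h. Wells were washed with sterile water and stained with 0.1% (w/v) crystal violet. Stain was solubilised in 95% ethanol and read at 540 nm. Results are reduction in biofilm mass, from three independent experiments in triplicate.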

MRSA [4] = experiment: as above; type: cell-based, Staphylococcus aureus; settings: for inhibition of biofilm formation: 0.0125–8 μg/mL, 24 h
In short: as §1

[5] = Plasma protein binding by equilibrium dialysis; type: in vitro ADME, human; settings: 5 μM, 37 °C, 6 hours
In short: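 Equilibrium dialysis with test compound at 5 μM initial in the plasma chamber against PBS in the receiver chamber. Shaken at 37 °C for 6 h. Samples from both chambers were matrix-matched to 1:1 plasma:PBS and quantified by LC-MS/MS. Fraction bound = ([plasma] – [PBS]) / [plasma]. Run in triplicate.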

[6] = mouse, liver microsomes, pH 7.4

SMILES | Intrinsic Clearance ([1]; human liver microsomes) | Intrinsic Clearance ([2]; mouse liver microsomes 1 mg/mL, 1 μM compound) | T1/2 ([2]; mouse liver microsomes 1 mg/mL, 1 μM compound, 37 °C) | MRSA in blood or kidney of the survived mice (MRSA [3]) | mice survival (MRSA [3]; C57BL/6J mice, 50 mg/kg i.p. at 1 h and 5 h post infection, 14 days) | reduction of biofilm formation (S. aureus ATCC 29213) | inhibition of biofilm formation (MRSA [4]) | Plasma Protein Binding, Bound [5] | Plasma Protein Binding, Free [5] | microsomal CLint at 1 μM ([1]; human, liver microsomes, pH 7.4) | half-life at 1 μM [2, 6] | microsomal CLint at 1 μM [2, 6] | biofilm reduction, comparison of PTM with PTM-2t (MRSA [4])
CCSC1CC(=O)C(C)(CCC(=O)Nc2c(O)ccc(C(=O)O)c2O)C2C3CC4CC12CC4(C)O3 (centres unmarked) [2t] | 32.0 µL/min/mg | 46 µL/min/mg | 15.0 min | a significant number of MRSAs was still present | 80% | over 95% | dose-dependently inhibited | 35.0% | 65.0% |  |  |  | 
CC12C[C@@]34C=CC(=O)[C@@](C)(CCC(=O)Nc5c(O)ccc(C(=O)O)c5O)C3[C@H](CC1C4)O2 (some centres unmarked) [PTM, platensimycin, reference compound] |  |  |  |  |  | over 95% | dose-dependently inhibited | 66.0% |  | 14 µL/min/mg | 13.6 min | 51 µL/min/mg | reduced more biofilm from MRSA than PTM-2t
CN[C@H](CC(C)C)C(=O)N[C@H]1C(=O)N[C@@H](CC(N)=O)C(=O)N[C@H]2C(=O)N[C@H]3C(=O)N[C@H](C(=O)N[C@H](C(=O)O)c4cc(O)cc(O)c4-c4cc3ccc4O)[C@H](O)c3ccc(c(Cl)c3)Oc3cc2cc(c3O[C@@H]2O[C@H](CO)[C@@H](O)[C@H](O)[C@H]2O[C@H]2C[C@](C)(N)[C@H](O)[C@H](C)O2)Oc2ccc(cc2Cl)[C@H]1O [vancomycin, reference compound] |  |  |  | Only a few MRSA were present |  |  |  |  |  |  |  |  | 
